The values that follow come from ChEMBL document CHEMBL1141699, “Design, synthesis, and antibacterial activities of novel 3,6-bicyclolide oximes: length optimization and zero carbon linker oximes” (2008).

In brackets after ≈: the same amount, converted by molar mass.

Common to all, as to type: functional
Assay [1] has as its system Streptococcus pyogenes. The experiment in a line: Antibacterial activity against efflux-resistant Streptococcus pyogenes 1323 expressing mefA by broth-microdilution method. In outline:
(§1)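 MIC (µg/ml) by broth microdilution following CLSI standards.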

Another assay relates to Moraxella catarrhalis. The experiment in a line: Antibacterial activity against Moraxella catarrhalis by broth-microdilution method. In outline:
(§2)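 MICs were determined by broth microdilution following CLSI standards and reported in µg/ml.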
For orientation: In broth dilution the organism is exposed to a series of concentrations in liquid medium.

The subject of assay [2] is Streptococcus pyogenes. The experiment in a line: Antibacterial activity against erythromycin-susceptible Streptococcus pyogenes 19615 by broth-microdilution method. In outline:
as §2

Assay [3] has as its system Streptococcus pyogenes. Put plainly: Antibacterial activity against MLSB-resistant Streptococcus pyogenes 2912 expressing ermA by broth-microdilution method. In outline: as §1
Assay [4] has as its system Streptococcus pneumoniae. The experiment in a line: Antibacterial activity against MLSB-resistant Streptococcus pneumoniae 700906 expressing erm by broth-microdilution method. In outline: as §1
Assay [5] deals with Haemophilus influenzae. Put plainly: Antibacterial activity against ampicillin-susceptible Haemophilus influenzae by broth-microdilution method.
The test system of assay [6] is Staphylococcus aureus. The experiment in a line: Antibacterial activity against MLSB-resistant Staphylococcus aureus 27660 expressing ermA by broth-microdilution method. In outline: as §1
The test system of assay [7] is Staphylococcus aureus. Put plainly: Antibacterial activity against erythromycin-susceptible Staphylococcus aureus 29213 by broth-microdilution method. As to conditions: ATCC29213. In outline: as §1
Assay [8] deals with Staphylococcus aureus. The experiment in a line: Antibacterial activity against methicillin-resistant Staphylococcus aureus 33591 by broth-microdilution method. In outline: as §1
The subject of assay [9] is Haemophilus influenzae. The experiment in a line: Antibacterial activity against ampicillin-resistant Haemophilus influenzae 33929 expressing beta-lactamase by broth-microdilution method. In outline: as §1
Assay [10] concerns Streptococcus pneumoniae. Put plainly: Antibacterial activity against erythromycin-susceptible Streptococcus pneumoniae 49619 by broth-microdilution method. In outline: as §1
In assay [11] the test system is Streptococcus pneumoniae. Put plainly: Antibacterial activity against efflux-resistant Streptococcus pneumoniae 7701 expressing mefA by broth-microdilution method. In outline:
as §1

For `CC[C@H]1OC(=O)[C@H](C)[C@H]2OC/C(=N/OCc3ccccc3)CCO[C@](C)(C[C@@H](C)C(=O)[C@H](C)[C@H]3NC(=O)O[C@@]31C)[C@H](O[C@@H]1O[C@H](C)C[C@H](N(C)C)[C@H]1O)[C@H]2C`, the MIC in the assay on Streptococcus pyogenes [1] was 0.25 µg/mL (≈ 0.323 µM); in the assay on Moraxella catarrhalis, 0.125 µg/mL (≈ 0.162 µM); in the assay with Streptococcus pyogenes [2] it was not above 0.06 µg/mL; against Streptococcus pyogenes [3], 64 µg/mL (≈ 82.7 µM); with Streptococcus pneumoniae [4] it was more than 64 µg/mL; in the assay with Haemophilus influenzae [5] it was 8 µg/mL (≈ 10.3 µM). Also, the MIC was 0.5 µg/mL (≈ 0.646 µM) in the assay with Staphylococcus aureus [6]; 0.5 µg/mL (≈ 0.646 µM) against Staphylococcus aureus [7]; more than 64 µg/mL in the assay with Staphylococcus aureus [8]; 16 µg/mL (≈ 20.7 µM) against Haemophilus influenzae [9]; not above 0.06 µg/mL in the assay with Streptococcus pneumoniae [10]; 0.125 µg/mL (≈ 0.162 µM) against Streptococcus pneumoniae [11].

On to `CC[C@H]1OC(=O)[C@H](C)[C@@H](O[C@H]2C[C@@](C)(OC)[C@@H](O)[C@H](C)O2)[C@H](C)[C@@H](O[C@@H]2O[C@H](C)C[C@H](N(C)C)[C@H]2O)[C@](C)(O)C[C@@H](C)C(=O)[C@H](C)[C@@H](O)[C@]1(C)O` [ERYTHROMYCIN], for which the MIC with Streptococcus pyogenes [1] is 16 µg/mL (≈ 21.8 µM); against Moraxella catarrhalis, 0.13 µg/mL (≈ 0.177 µM); with Streptococcus pyogenes [2], 0.015 µg/mL (≈ 0.0204 µM); in the assay with Streptococcus pyogenes [3], more than 64 µg/mL; against Streptococcus pneumoniae [4] it was more than 64 µg/mL; against Haemophilus influenzae [5] it was 4 µg/mL (≈ 5.45 µM). The MIC is more than 64 µg/mL against Staphylococcus aureus [6]; 0.5 µg/mL (≈ 0.681 µM) in the assay with Staphylococcus aureus [7]; more than 64 µg/mL against Staphylococcus aureus [8]; 4 µg/mL (≈ 5.45 µM) with Haemophilus influenzae [9]; not above 0.06 µg/mL with Streptococcus pneumoniae [10]; 4 µg/mL (≈ 5.45 µM) in the assay on Streptococcus pneumoniae [11].
